In brackets after ≈: the same amount, converted by molar mass.
Assays:
Assay type in all cases: functional
[1] = tested on: Bacillus subtilis; experiment: Antimicrobial activity against Bacillus subtilis UFPEDA 16 at 10 ug/disk after 24 hrs by disk diffusion method; conditions: UFPEDA 16, 24 h, read-out: IZ
[2] = tested on: Micrococcus luteus; experiment: Antimicrobial activity against Micrococcus luteus UFPEDA 06 at 10 ug/disk after 24 hrs by disk diffusion method; conditions: UFPEDA 06, 24 h, read-out: IZ
[3] = tested on: Enterococcus faecalis; experiment: Antimicrobial activity against Enterococcus faecalis UFPEDA 138 at 10 ug/disk after 24 hrs by disk diffusion method; conditions: UFPEDA 138, 24 h, read-out: IZ
[4] = tested on: Escherichia coli; experiment: Antimicrobial activity against Escherichia coli UFPEDA 224 at 10 ug/disk after 24 hrs by disk diffusion method; conditions: UFPEDA 224, 24 h, read-out: IZ
Summary of the method: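 Preliminary screen: 6 mm paper disks bearing the agent placed on agar plates inoculated with a standardized microbial suspension. Negative control was DMSO-only disks. Inhibition zones are means of n = 3; no zone or a mean zone below 7 mm was scored as no sensitivity.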

[5] = tested on: Staphylococcus aureus; experiment: Antimicrobial activity against Staphylococcus aureus UFPEDA 01 after 20 hrs by twofold serial dilution technique; conditions: UFPEDA 01, 20 h
Summary of the method: (§1)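 Twofold serial dilution MIC in agar plates against Gram-positive strains and multidrug-resistant clinical isolates. Inoculum applied was 10⁵ CFU/plate. Plates with culture medium plus DMSO served as negative control. MIC was read after incubation at 35 °C for 20 h.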

[6] = tested on: Bacillus subtilis; experiment: Antimicrobial activity against Bacillus subtilis UFPEDA 16 after 20 hrs by twofold serial dilution technique; conditions: UFPEDA 16, 20 h
Summary of the method: (§2)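 MIC was determined by twofold serial dilution. Bacteria were tested in plates at 10⁵ CFU/plate and read after 20 h. C. albicans was tested in tubes at 10³ CFU/tube and read after 48 h. All incubations were at 35 °C. Medium plus DMSO served as the negative control.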

[7] = tested on: Micrococcus luteus; experiment: Antimicrobial activity against Micrococcus luteus UFPEDA 06 after 20 hrs by twofold serial dilution technique; conditions: UFPEDA 06, 20 h; summary of the method: as §2
[8] = tested on: Enterococcus faecalis; experiment: Antimicrobial activity against Enterococcus faecalis UFPEDA 138 after 20 hrs by twofold serial dilution technique; conditions: UFPEDA 138, 20 h; summary of the method: as §2
[9] = tested on: Mycolicibacterium smegmatis; experiment: Antimicrobial activity against Mycobacterium smegmatis UFPEDA 71 after 20 hrs by twofold serial dilution technique; conditions: UFPEDA 71, 20 h; summary of the method: as §2
[10] = tested on: Staphylococcus aureus; experiment: Antimicrobial activity against multidrug-resistant Staphylococcus aureus H.C. 20981 isolate after 20 hrs by twofold serial dilution technique; conditions: H.C. 20981, 20 h; summary of the method: as §1
[11] = tested on: Staphylococcus aureus; experiment: Antimicrobial activity against multidrug-resistant Staphylococcus aureus H.C. 21141 isolate after 20 hrs by twofold serial dilution technique; conditions: H.C. 21141, 20 h; summary of the method: as §1
[12] = tested on: Staphylococcus aureus; experiment: Antimicrobial activity against multidrug-resistant Staphylococcus aureus H.C. 21036 isolate after 20 hrs by twofold serial dilution technique; conditions: H.C. 21036, 20 h; summary of the method: as §1
[13] = tested on: Staphylococcus aureus; experiment: Antimicrobial activity against multidrug-resistant Staphylococcus aureus H.C. 20489 isolate after 20 hrs by twofold serial dilution technique; conditions: H.C. 20489, 20 h; summary of the method: as §1
[14] = tested on: Staphylococcus aureus; experiment: Antimicrobial activity against multidrug-resistant Staphylococcus aureus H.C. 20794 isolate after 20 hrs by twofold serial dilution technique; conditions: H.C. 20794, 20 h; summary of the method: as §1
[15] = tested on: Staphylococcus aureus; experiment: Antimicrobial activity against multidrug-resistant Staphylococcus aureus H.C. 20905 isolate after 20 hrs by twofold serial dilution technique; conditions: H.C. 20905, 20 h; summary of the method: as §1
[16] = tested on: Enterococcus faecalis; experiment: Antimicrobial activity against multidrug-resistant Enterococcus faecalis H.C. 21752 isolate after 20 hrs by twofold serial dilution technique; conditions: H.C. 21752, 20 h; summary of the method: as §1
[17] = tested on: Enterococcus faecalis; experiment: Antimicrobial activity against multidrug-resistant Enterococcus faecalis H.C. 21944 isolate after 20 hrs by twofold serial dilution technique; conditions: H.C. 21944, 20 h; summary of the method: as §1
[18] = tested on: Enterococcus faecalis; experiment: Antimicrobial activity against multidrug-resistant Enterococcus faecalis H.C. 24708 isolate after 20 hrs by twofold serial dilution technique; conditions: H.C. 24708, 20 h; summary of the method: as §1
[19] = tested on: Enterococcus faecalis; experiment: Antimicrobial activity against multidrug-resistant Enterococcus faecalis H.C. 24962 isolate after 20 hrs by twofold serial dilution technique; conditions: H.C. 24962, 20 h; summary of the method: as §1
[20] = tested on: Staphylococcus; experiment: Antimicrobial activity against coagulase-negative Staphylococcus H.A.M. 278 isolate after 20 hrs by twofold serial dilution technique; conditions: H.A.M. 278, 20 h; summary of the method: as §2
[21] = tested on: Staphylococcus; experiment: Antimicrobial activity against coagulase-negative Staphylococcus H.A.M. 338 isolate after 20 hrs by twofold serial dilution technique; conditions: H.A.M. 338, 20 h; summary of the method: as §2
[22] = tested on: Staphylococcus aureus; experiment: Antimicrobial activity against Staphylococcus aureus UFPEDA 01 at 10 ug/disk after 24 hrs by disk diffusion method; conditions: UFPEDA 01, 24 h, read-out: IZ

CC1(C)S[C@@H]2[C@H](NC(=O)[C@H](N)c3ccccc3)C(=O)N2[C@H]1C(=O)O [AMPICILLIN]
zone of inhibition at 10 µg/disc [1]: 28 mm | zone of inhibition at 10 µg/disc [2]: 45 mm | zone of inhibition at 10 µg/disc [3]: 24 mm | zone of inhibition at 10 µg/disc [4]: 20 mm | MIC [5]: 2 µg/mL (≈ 5.72 µM) | MIC [6]: 2 µg/mL (≈ 5.72 µM) | MIC [7]: 2 µg/mL (≈ 5.72 µM) | MIC [8]: 2 µg/mL (≈ 5.72 µM) | MIC [9]: 64 µg/mL (≈ 183 µM) | MIC [10]: 2 µg/mL (≈ 5.72 µM) | MIC [11]: ≤ 1 µg/mL | MIC [12]: 32 µg/mL (≈ 91.6 µM) | MIC [13]: ≤ 1 µg/mL | MIC [14]: 2 µg/mL (≈ 5.72 µM) | MIC [15]: 64 µg/mL (≈ 183 µM) | MIC [16]: 2 µg/mL (≈ 5.72 µM) | MIC [17]: ≤ 1 µg/mL | MIC [18]: 2 µg/mL (≈ 5.72 µM) | MIC [19]: 2 µg/mL (≈ 5.72 µM) | MIC [20]: ≤ 1 µg/mL | MIC [21]: ≤ 1 µg/mL | zone of inhibition at 10 µg/disc [22]: 38 mm
